Published values pooled from the literature.
Lines come from different studies, so protocols differ.
Target: Serine/threonine-protein kinase WNK3 (WNK3, Homo sapiens, UniProt Q9BYP7)

SMILES	effect on	technique	concentration	remaining binding
C=CC(=O)N1CCC(C(=O)NCC(=O)N2CCN(c3nc(-c4cnc(N)nc4C(F)F)nc(N4CCOCC4)n3)CC2)CC1	binding	competition with immobilised ligand	1 µM	96%
O=C(NCCCN1CCOCC1)c1ccc(Nc2nccc(-c3cc4ccccc4s3)n2)cc1	binding	competition with immobilised ligand	1 µM	100%
Cc1cnn2ncc(-c3ccnc(N(C)C)n3)c2c1	binding		1 µM	85%
FC(F)(F)Oc1cccc(-c2cnc3ccc(-c4ccncc4)nn23)c1	binding	competition with immobilised ligand	5 µM	77%
O=C(Nc1c[nH]nc1C(=O)NC1CCNCC1)c1cc(F)cc(F)c1	binding	competition with immobilised ligand	1 µM	100%
O=S(=O)(NC1CCC(c2cc(F)ccc2F)(S(=O)(=O)c2ccc(Cl)cc2)CC1)C(F)(F)F (stereo not shown)	cell-free assay	competition with immobilised ligand	1 µM	100%
CN(CCCC(F)(F)F)c1nccc(-c2cnn3ncccc23)n1	binding		1 µM	100%
CO[C@@H](C)c1c(Nc2ccc([C@H](N(C)C(=O)C3CCS(=O)(=O)CC3)C(F)(F)F)cc2)cnc2cc(Cl)nn12	cell-free assay	competition with immobilised ligand	1 µM	95%
F[C@@H]1CCN(c2nccc(-c3cnn4ncccc34)n2)C1	binding		1 µM	100%
CNC(=O)[C@@H]1CC[C@@H](n2c(-c3ccc4cnccc4c3)nc3ccc(C(=O)NCc4cccc(C(N)=O)c4)cc32)C1	binding	competition with immobilised ligand	1 µM	100%
Cc1cc(-n2nc(Cc3cc(F)cc(C(F)(F)F)c3)nc2C)ccc1C(N)=O	cell-free assay	competition with immobilised ligand	1 µM	100%
Nc1ncc2c(n1)-c1c([nH]c3ccc(C#CC4CC4)cc13)CCCC2	binding	competition with immobilised ligand	1 µM	89%
Cc1nccc(COC(=O)N2C[C@@H]3[C@@H](CNC(=O)c4ccc5[nH]nnc5c4)[C@@H]3C2)n1	cell-free assay	competition with immobilised ligand	1 µM	91%
CN(c1nccc(-c2cnn3ncccc23)n1)C1CC1	binding		1 µM	100%
CNCc1ccccc1-c1csc([C@H](C)Nc2nc(C)nc3cc(OC)c(OC)cc23)c1	cell-free assay	competition with immobilised ligand	1 µM	98%
O=C(c1ccc(Nc2ncc(Cl)c(-c3ccc(Cl)s3)n2)cc1)N1CCC(N2CCCC2)CC1	binding	competition with immobilised ligand	1 µM	73%
CN(c1ccnc(CNc2nc(Nc3ccc4c(c3)CC(=O)N4)ncc2C(F)(F)F)n1)S(C)(=O)=O	cell-free assay	competition with immobilised ligand	1 µM	79%
N[C@@H]1CCN(c2nccc(-c3cnn4ncccc34)n2)C1	binding		1 µM	98%
O=C(c1ccc(Nc2nccc(-c3cc4ccccc4s3)n2)cc1)N1CCC(N2CCCC2)CC1	binding	competition with immobilised ligand	1 µM	100%
Cn1cc(Cl)c2c(Oc3c(F)cc(Nc4cc(Cl)nc(N)n4)cc3F)ccnc21	cell-free assay	competition with immobilised ligand	0.1 µM	95%
C[C@H]1CCN(c2nccc(-c3cnn4ncccc34)n2)C1	binding		1 µM	98%
COc1ncc2cc3ccccc3nc2c1C#N	cell-free assay	competition with immobilised ligand	5 µM	96%
